The text below walks through data of ChEMBL document CHEMBL2321720, “Development of triarylsulfonamides as novel anti-inflammatory agents” (Bioorg Med Chem Lett, 2013).

≈ marks a conversion by molar mass, not a printed value.

The AUC is concentration integrated over time. Read a high AUC as more exposure. In general, Cmax refers to the maximum level reached in the sampled fluid or tissue. The term Papp B→A denotes the apparent permeability from the basolateral to the apical side of a cell layer. As a reminder, the Papp A→B is how fast a substance crosses the layer from the apical side. In general, Tmax refers to the time from dosing to the highest level. A word on the bioavailability: it is the share of a dose that reaches the circulation, judged against a reference dose that is usually intravenous. A higher bioavailability goes with good availability.

Data set [1] is described as follows: Thermodynamic aqueous solubility of the compound in fasted state simulated intestinal fluid after 24 hrs by HPLC analysis. In kind it is physicochemical. As to conditions: read-out: Therm_solubility. In outline: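 Solubility in FaSSIF. The sample was filtered and concentration measured by HPLC/UV.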
The nature of data set [2]: AUC in rat at […], po. Set-up: dose 2.5 mg/kg, route oral. It counts as ADME, organism-based. The conditions noted are these: plasma.
Data set [3] in a line: Cmax in rat at […], po. It counts as ADME, organism-based. Set-up: dose 2.5 mg/kg, route oral. The conditions noted are these: in vivo.
The nature of data set [4]: Apparent permeability from basolateral to apical side of human Caco2 cells. It counts as ADME, cell-based. The conditions noted are these: Caco-2.
Data set [5] can be described thus: Apparent permeability from apical to basolateral side of human Caco2 cells. It counts as ADME, cell-based. As to conditions: Caco-2. On the technique in general: Passage across Caco-2 layers is used to estimate intestinal permeability.
Data set [6] can be described thus: Tmax in rat at […], po. In kind it is ADME, organism-based. Also noted: dose 2.5 mg/kg, route oral. The conditions noted are these: in vivo.
Data set [7] is described as follows: Oral bioavailability in rat at […]. The conditions noted are these: in vivo. It counts as ADME, organism-based.

As to `O=S(=O)(Nc1cccc(CO)c1)c1ccc(-c2ccc(F)cc2)cc1Cl`, in data set [1], the solubility thermodynamic at 24 h was 25 µg/mL (≈ 63.8 µM).
With `Cc1c(CO)cccc1NS(=O)(=O)c1ccc(-c2ccc(F)cc2)cc1`, in data set [1], the solubility thermodynamic at 24 h is 24 µg/mL (≈ 64.6 µM).
Consider `Cc1c(CO)cccc1NS(=O)(=O)c1ccc(-c2ccc(F)cc2F)cc1`, for which the solubility thermodynamic at 24 h in data set [1] was 43 µg/mL (≈ 110 µM).
Regarding `Cc1c(CO)cccc1NS(=O)(=O)c1ccc(-c2ccc(Br)cc2)cc1`, the solubility thermodynamic at 24 h in data set [1] is 12 µg/mL (≈ 27.8 µM).
For `Cc1ccc(CO)cc1NS(=O)(=O)c1ccc(-c2ccc(Br)cc2)cc1`, in data set [1], the solubility thermodynamic at 24 h is 47 µg/mL (≈ 109 µM).
In the case of `O=S(=O)(Nc1cccc(CO)c1Cl)c1ccc(-c2ccc(Br)cc2)cc1`, the solubility thermodynamic at 24 h in data set [1] was 14 µg/mL (≈ 30.9 µM).
Still for that read-out and setting: as for `O=S(=O)(Nc1cc(CO)ccc1Cl)c1ccc(-c2ccc(Br)cc2)cc1`, the figure is 11 µg/mL (≈ 24.3 µM).
Still for that read-out and setting: as for `O=S(=O)(Nc1ccc(O)c(CO)c1)c1ccc(-c2ccc(Br)cc2)cc1`, the figure is 4 µg/mL (≈ 9.21 µM); as for `O=S(=O)(Nc1cc(CO)ccc1O)c1ccc(-c2ccc(Br)cc2)cc1`, 12 µg/mL (≈ 27.6 µM); as for `O=S(=O)(Nc1cc(CO)ccc1O)c1ccc(-c2ccc(F)cc2F)cc1`, 12 µg/mL (≈ 30.7 µM).
Regarding `O=S(=O)(Nc1cccc(CO)c1O)c1ccc(-c2ccc(Br)cc2)cc1`, the solubility thermodynamic at 24 h in data set [1] was 19 µg/mL (≈ 43.7 µM).
Regarding `O=S(=O)(Nc1ccc(CO)c(CO)c1)c1ccc(-c2ccc(F)cc2F)cc1`, in data set [1], the solubility thermodynamic at 24 h was 32 µg/mL (≈ 78.9 µM).
Still for that read-out and setting: as for `O=S(=O)(Nc1ccc(-c2ccc(Cl)cc2Cl)cc1)c1cccc(CO)c1`, the figure is 40 µg/mL (≈ 98 µM); as for `O=S(=O)(Nc1cccc(CO)c1)c1ccc(-c2ccccc2)cc1`, 11 µg/mL (≈ 32.4 µM).
With `O=S(=O)(Nc1cccc(CO)c1)c1ccc(-c2ccc(Br)cc2)cc1`, the solubility thermodynamic at 24 h in data set [1] is 22 µg/mL (≈ 52.6 µM).
`Cc1ccc(-c2ccc(S(=O)(=O)Nc3cccc(CO)c3)cc2)cc1`: the solubility thermodynamic at 24 h in data set [1] was 21 µg/mL (≈ 59.4 µM).
The same measure, in the same setting: the result for `O=S(=O)(Nc1cccc(CO)c1)c1ccc(-c2ccccc2F)cc1` reads 57 µg/mL (≈ 159 µM).
In the case of `O=S(=O)(Nc1cccc(CO)c1)c1ccc(-c2ccc(F)cc2F)cc1`, in data set [1], the solubility thermodynamic at 24 h is 50 µg/mL (≈ 133 µM).
Consider `O=S(=O)(Nc1cccc(CO)c1)c1ccc(-c2ccc(Cl)cc2Cl)cc1`, for which the AUC in data set [2] is 110 ng·h/mL. Moreover, the peak concentration (Cmax) in data set [3] was 30 ng/mL. Besides, in data set [4], the Papp B→A amounted to 5.5 ×10⁻⁶ cm/s. The Papp A→B in data set [5] worked out at 1.5 ×10⁻⁶ cm/s. For the same molecule, the Tmax in data set [6] was 50 min. This molecule displayed a bioavailability in data set [7] of 8%. In addition, the solubility thermodynamic at 24 h in data set [1] was 40 µg/mL (≈ 98 µM).
As for `O=S(=O)(Nc1cccc(CO)c1)c1ccc(-c2ccc(Cl)cc2F)cc1`, in data set [1], the solubility thermodynamic at 24 h is 73 µg/mL (≈ 186 µM).
